“And” between values parts separate entries of the source, which are not always exact repeats. Equal entries are not always repeated.

This note sets out measurements from ChEMBL document CHEMBL1125085, “Synthesis and anticonvulsant activity of some new 2-substituted 3-aryl-4(3H)-quinazolinones” (J Med Chem, 1990).

For series [1], the system named is Mus musculus. Briefly: (§1) MES test was performed after Injecting intraperitoneally at the time of peak anticonvulsant effect in phase II test. The format is functional. The settings on record: ip. The method in brief: (§2)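 Phase II testing in male Carworth Farms no. 1 mice, ip dosing in 30% PEG 400 (0.01 mL/g). Groups of 8–16 mice received a range of doses, giving at least three points in 10–90% protection. ED50 with 95% confidence interval was fitted by probit analysis at the time of peak effect. scMet used pentylenetetrazol 85 mg/kg sc.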

The test system of series [2] is Mus musculus. Briefly: (§3) Subcutaneous metrazole (scMet) test was conducted after Injecting intraperitoneally at the time of peak anticonvulsant in phase II test. The format is functional. The method in brief:
as §2

Series [3] is described as follows: Protective index is the ratio of TD50 and ED50 values obtained in the subcutaneous metrazole (scMet) test. It is filed as functional. The method in brief: (§4)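 Protective index = TD50/ED50. Both values are medians from groups of 8–16 animals per dose, with at least three points in the 10–90% effect range, fitted by probit analysis. Each was taken at its own time of peak effect: seizure protection for ED50, neurologic deficit for TD50.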

Series [4] is filed under the species Mus musculus. Briefly: (§5) Median toxic dose was measured at time of peak neurologic deficit. It is filed as functional. The essentials:
(§6)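 Mice dosed ip in 30% PEG 400. Minimal neurotoxicity was scored by rotorod at the time of peak neurologic deficit. Groups of 8–16 mice were used, with at least three points in the 10–90% range, and TD50 with 95% confidence interval was derived by probit analysis.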

For series [5], the species on record is Mus musculus. Briefly: (§7) Time taken to reach peak activity was reported. The format is functional.
For series [6], the species on record is Mus musculus. Description: (§8) Time taken to reach peak toxicity was reported. The conditions noted are these: in vivo. It is filed as organism-based.
A short description of series [7]: Protective index is the ratio of TD50 and ED50 values obtained in the maximal electroshock seizure (MES) test. The format is functional. The method in brief: as §4
Series [8] relates to Mus musculus. Briefly: Subcutaneous metrazole (scMet) test was conducted and median effective dose was determined at the time of peak anticonvulsant and sedative effect. The format is organism-based. The settings on record: in vivo. The essentials: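 Pentylenetetrazol (85 mg/kg in mice, 70 mg/kg in rats) was given subcutaneously in the posterior midline as a 0.5% solution. Compounds were in 30% PEG 400, dosed ip in male Carworth Farms no. 1 mice, or orally in mice and Sprague-Dawley rats. ED50 was read at time of peak effect, using groups of 8–16 animals and ≥3 doses giving 10–90% protection. Probit analysis gave 95% confidence intervals.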

Series [9] can be described thus: as §7. It is filed as functional.
For series [10], the species on record is Mus musculus. Description: Anticonvulsant activity was determined by injecting perorally in mice. MES test was performed. The format is functional. The essentials: (§9)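 Oral dosing in mice, test solutions in 30% polyethylene glycol 400, 0.01 mL/g body weight. Groups of 8–16 mice received a range of doses until at least three points fell within 10–90% seizure protection.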

The nature of series [11]: as §8.
The nature of series [12]: Neurotoxicity was determined by injecting perorally in rats. The settings on record: rat, in vivo, po. The format is toxicity, organism-based. The essentials: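 Rats dosed orally in 30% PEG 400. Neurotoxicity was assessed by positional sense and gait-and-stance tests at the time of peak deficit. TD50 with 95% confidence interval was derived by probit analysis from at least three dose points in the 10–90% range.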

For series [13], the species on record is Mus musculus. Briefly: Anticonvulsant activity was determined by injecting perorally in mice.(scMet) test was conducted. The format is functional. The essentials:
as §9

The nature of series [14]: Dose Injected intraperitoneally that causes death 50% of the mice within 24 hr was reported as lethal dose 50 (LD50). The format is organism-based. The conditions noted are these: mouse, in vivo, ip.
The species named for series [15] is Mus musculus. Description: Anticonvulsant activity was determined by injecting perorally in mice. Time taken to reach peak activity was reported. It is filed as functional. The method in brief: (§10)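 Time of peak effect, in hours, was found separately for anticonvulsant activity and for neurotoxicity. ED50 and TD50 were then determined at those times.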
For series [16], the species on record is Rattus norvegicus. Briefly: Anticonvulsant activity was determined by injecting perorally in rats. Time taken to reach peak activity was reported. The format is functional. The method in brief: as §10
For series [17], the species on record is Rattus norvegicus. Briefly: Anticonvulsant activity was determined by injecting perorally in rats. MES test was performed. The format is functional.
For series [18], the species on record is Rattus norvegicus. Briefly: Anticonvulsant activity was determined by injecting perorally in rats. Time taken to reach peak toxicity was reported. It is filed as organism-based. The settings on record: in vivo, po. The essentials:
as §10

The test system of series [19] is Mus musculus. The description is as §3. The format is ADME, organism-based. The settings on record: ip. The essentials: as §2
Series [20] is described as follows: as §5. It is filed as organism-based. The conditions noted are these: mouse, in vivo. The method in brief: as §6
For series [21], the species on record is Rattus norvegicus. Description: Anticonvulsant activity was determined by injecting perorally in rats. (scMet) test was conducted. The format is functional.
Series [22] is filed under the species Mus musculus. Briefly: Anticonvulsant activity was determined by injecting perorally in mice. Time taken to reach peak toxicity was reported. It is filed as functional. The essentials: as §10
Series [23] relates to Mus musculus. The description is as §1. The conditions noted are these: ip. It is filed as ADME, organism-based. The method in brief: as §2
Series [24] relates to Mus musculus. Briefly: Dose Injected intraperitoneally that causes loss of righting reflex in mice was reported as hypnotic dose (HD). The format is functional. The essentials:
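Mice dosed ip after a toxicity profile at TD50, 2× and 4× TD50, observed from 10 min to 24 h. HD50 is the dose causing loss of righting reflex in 50% of mice, with groups of eight mice scored at several times up to 24 h.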

Series [25] concerns Mus musculus. Briefly: Rotarod test was used to evaluate neurotoxicity in mice. Toxicity values are reported after 0.5 h. toxicity at 300 mg/kg; - denotes no activity observed at 300 mg/kg toxic. It is filed as organism-based. The conditions noted are these: in vivo.
The subject of series [26] is Mus musculus. Briefly: Rotarod test was used to evaluate neurotoxicity in mice. Toxicity values are reported after 0.5 h.,toxicity at 300 mg/kg; Toxic. It is filed as organism-based. Also on record: dose 300 mg/kg. The conditions noted are these: in vivo. Background: In the rotarod test animals must keep their balance on a rotating rod.
The species entered for series [27] is Mus musculus. Briefly: Time taken to reach peak activity was reported. The format is functional. The method in brief: as §10
Series [28] in a line: Median toxic dose was measured at time of peak neurologic deficit. The format is organism-based. The settings on record: mouse, in vivo. The method in brief:
as §6

For series [29], the system named is Mus musculus. Briefly: Rotarod test was used to evaluate neurotoxicity in mice. Toxicity values are reported after 4.0 hr toxicity at 300 mg/kg; toxic. The settings on record: in vivo. Also on record: dose 300 mg/kg. It is filed as organism-based.
For series [30], the system named is Mus musculus. Briefly: Rotarod test was used to evaluate neurotoxicity in mice. Toxicity values are reported after 0.5 hr at 300 mg/kg; Toxic. The conditions noted are these: in vivo. The format is organism-based. On the set-up: dose 300 mg/kg.

As usually defined, the ED50 is the dose at which the effect has come halfway, by size or by number of responders. What is called TD50 is the dose at which the toxic effect under study appears in half of the subjects. Read a low TD50 as greater toxicity. Regarding `O=C(Cc1nc2ccccc2c(=O)n1-c1ccccc1F)c1ccncc1`, the ED50 turned out to be 196 mg/kg in [1] and 50 mg/kg in series [2]. The PI turned out to be 16.6 in [3] and 4.2 in series [7]. In series [4], this compound came in with a TD50 of 832 mg/kg. In addition, the values for the TPE in [5] and in series [6] were 2 h and 1 h, respectively.
In the case of `CCC1(C)CC(=O)NC1=O` (stereo not given) [ETHOSUXIMIDE], the ED50 in [8] turned out to be 130.4 mg/kg.
In general, LD50 refers to the dose expected to kill half of the subjects tested. For `O=C(Cc1nc2ccccc2c(=O)n1-c1ccccc1Cl)c1ccncc1`, the TPE is 2.5 h in series [9]; 2.5 h in [11]; 1 in series [15]; 4 h in series [16]; 4 h in [18]; 0.5 in series [22]. Besides, the ED50 in series [10] was 14.1 mg/kg; in series [13] it was 2.53 mg/kg; in series [17], 1.44 mg/kg; in series [19] it was 14.5 mg/kg; in series [21], 3.09 mg/kg; in [23] it was 196 mg/kg. Also, the TD50 in [12] is 2.91 mg/kg; in series [20], 262 mg/kg. For the same compound, the 50% lethal dose (LD50) at 24 h in [14] was > 3000 mg/kg. For the same compound, in series [7], the PI was 1.3 (2×) and 2. Besides, in series [24], the HD50 is 1181 mg/kg.
On to `O=C(Cc1nc2ccccc2c(=O)n1-c1ccccc1Cl)c1cccnc1`, for which, in series [25], the Activity result is given as “Toxic”.
As for `O=C(Cc1nc2ccccc2c(=O)n1-c1ccc(Br)cc1)c1ccncc1`, in series [26], the Activity result is reported as “Toxic”.
Consider `O=C(Cc1nc2ccccc2c(=O)n1-c1ccccc1Br)c1ccncc1`, for which the figures for the ED50 in series [1] and in series [2] were 136 mg/kg and 19 mg/kg, respectively. Also, the TPE in series [27] came out at 1 h. Also, in series [28], the TD50 is > 2000 mg/kg. The Activity entry in series [29] and in [30] was “Toxic” throughout. In addition, the PI was >105 in series [3] and > 14.7 in series [7].
